Data on 1 compound can be found in article PMC7442688 (Nature chemical biology, 2020).

This assay addresses T1, purified mLYPLAL1 (Mus musculus, UniProt Q3UFF7).
T1 sequence (Q3UFF7 1-239): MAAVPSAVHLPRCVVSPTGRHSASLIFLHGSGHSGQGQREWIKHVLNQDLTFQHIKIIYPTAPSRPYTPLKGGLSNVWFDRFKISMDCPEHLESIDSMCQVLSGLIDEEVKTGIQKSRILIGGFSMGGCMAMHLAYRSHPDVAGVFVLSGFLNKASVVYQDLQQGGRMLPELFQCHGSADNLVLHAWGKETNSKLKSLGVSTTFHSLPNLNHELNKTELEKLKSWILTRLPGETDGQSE
The experiment in a line: NanoDSF thermal stability assay. The format is binding. The following applies: recombinant mLYPLAL1. In a few lines: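 Purified mouse LYPLAL1 (2.3 μM final) in PBS pH 7.4 with varying test compound concentrations (2% DMSO final) in capillaries. Intrinsic-fluorescence nanoDSF over a 20–95°C ramp at 1°C/min. Kd estimated by isothermal analysis of the unfolding data.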

With `COc1ccc(S(=O)(=O)n2nc(NCc3ccc(Cl)cc3)nc2N)cc1` [Compound 80, 3-(4-chlorobenzyl)amino-1-((4-methoxyphenyl)sulfonyl)-5-amino-1H-1,2,4-triazole], the “effect on thermal stability of mLYPLAL1” value is given as “not seen”.
